# Activity calls are given as the source filed them. How the calls were made is not given here.
# Biological target: Muscarinic acetylcholine receptor M1 (Rattus norvegicus) (UniProt P08482)
# Experiment: rat M1 receptor potentiation, selectivity assay for M5 PAM project, CHO cells (AID 651921)
# Summary of the method: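 Assay system: CHO-K1 cell line | Reagent: Acetylcholine, EC20 | Compound: 0.3% DMSO final in compound wells | Times: 1.5 min compound, 50 s agonist, 25 °C | Measured by: Fluorescence readout of intracellular calcium | Evaluation: Baseline-normalized signal as percent of maximal acetylcholine response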
# Chain of Muscarinic acetylcholine receptor M1 (Rattus norvegicus) (P08482 whole entry, looked up): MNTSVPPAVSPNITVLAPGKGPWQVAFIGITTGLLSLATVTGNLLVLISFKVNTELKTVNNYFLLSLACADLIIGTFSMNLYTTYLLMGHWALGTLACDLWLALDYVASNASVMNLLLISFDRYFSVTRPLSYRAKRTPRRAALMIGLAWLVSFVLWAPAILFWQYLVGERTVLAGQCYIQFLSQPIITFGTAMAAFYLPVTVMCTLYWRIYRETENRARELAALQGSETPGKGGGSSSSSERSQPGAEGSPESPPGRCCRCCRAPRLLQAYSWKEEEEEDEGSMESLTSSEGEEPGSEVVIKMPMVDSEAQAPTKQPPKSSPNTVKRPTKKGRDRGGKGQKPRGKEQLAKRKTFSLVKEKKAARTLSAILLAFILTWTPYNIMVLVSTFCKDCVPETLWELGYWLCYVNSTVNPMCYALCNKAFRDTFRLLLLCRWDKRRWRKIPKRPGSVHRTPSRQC
smiles,measurement,value
O=C1C(=O)N(CCOc2ccccc2)c2ccc(OC(F)(F)F)cc21,outcome,inactive

# From PubChem BioAssay AID651921 (Vanderbilt Specialized Chemistry Center, 2012)
